What all share (format): functional, cell-based
Experiment [1] relates to KB. Description: Cytotoxicity against human KB cells after 72 hrs. Put shortly: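 KB cells from the American Type Culture Collection; growth monitored after 72 h incubation with compound. IC50 taken as the drug concentration giving 50% growth inhibition.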
Experiment [2] relates to HL-60. The experiment is described as follows: Cytotoxicity against human HL60 cells by SRB assay.
Experiment [3] deals with A549. The experiment is described as follows: Cytotoxicity against human A549 cells by SRB assay.

SMILES strings stand for the structures.

Regarding `COc1cc(/C=C/CO)cc(OC)c1OCc1ccccc1`, the midpoint of inhibition in experiment [1], the IC50, lay at 860 µM.

In the case of `COc1cc(/C=C/C=O)cc(OC)c1OCc1ccccc1`, 640 µM corresponded to half-maximal inhibition in experiment [1] (IC50). As for `COc1cc(/C=C/CO)cc(OC)c1OCC=C(C)C`, the IC50 in experiment [1] turned out to be 7.8 µM. Consider `COc1cc(/C=C/C=O)cc(OC)c1OC/C=C(\C)CCC=C(C)C` [NELUMAL A], for which the IC50 in experiment [1] is 2.6 µM; in experiment [2] it was 12 µM; in experiment [3], 22 µM. Consider `COc1cc(/C=C/CO)cc(OC)c1OC/C=C(\C)CCC=C(C)C` [NELUMOL A], for which the IC50 in experiment [1] turned out to be 3 µM; in experiment [2], 6.7 µM; in experiment [3], 34 µM.
